In ChEMBL document CHEMBL1154951, “Discovery of potent and bioavailable GSK-3beta inhibitors” (Bioorg Med Chem Lett, 2010):
Converted amounts (≈) assume the structure as drawn. The source made the active and inactive calls. The calls are words filed in the database; no cut-off is given here.

Tests used:
[1] = target: Protein kinase C alpha type (Homo sapiens, UniProt P17252); assay: Inhibition of PKCalpha
[2] = target: Glycogen synthase kinase-3 beta (Homo sapiens, UniProt P49841); assay: Inhibition of human recombinant GSK3-beta assessed as [gamma33]ATP transfer to biotinylated CREB-peptide substrate after 1 hr by scintillation counting
[3] = Aqueous solubility at pH 6.6; type: physicochemical
Rattus norvegicus [4] = assay: AUC in rat at 25 mg/kg, po; settings: plasma
Rattus norvegicus [5] = assay: Cmax in rat at 25 mg/kg, po; settings: in vivo
Mus musculus [6] = assay: Cmax in mouse at 10 mg/kg, ip; type: ADME, organism-based; design: dose 10 mg/kg, route intraperitoneal; settings: in vivo, BLD = below limit of detection
Mus musculus [7] = assay: AUC in mouse at 10 mg/kg, ip; type: ADME, organism-based, Plasma; design: dose 10 mg/kg, route intraperitoneal; settings: in vivo, BLD = below limit of detection
Rattus norvegicus [8] = assay: Antiosteoporosis activity in ovariectomized rat assessed as increase in bone mineral density in L5 vertebra at 30 mg/kg, po QD for 3 weeks by bone densitometer relative to control; type: functional, organism-based; design: dose 30 mg/kg
[9] = target: Cyclin-dependent kinase 7 (Homo sapiens, UniProt P50613); assay: Inhibition of CDK7
Method in brief: (§1)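 Affinity measured as a binding constant (Kd) in a quantitative competition binding assay, not as a catalytic activity read-out. An 11-point concentration curve was run for each kinase. Kd values are given in µM. Each value is also expressed as a ratio over the Kd for GSK3b.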

[10] = target: Cyclin-dependent kinase 18 (Homo sapiens, UniProt Q07002); assay: Inhibition of PCTK3; method in brief: as §1
[11] = target: Cyclin-dependent kinase 9 (Homo sapiens, UniProt P50750); assay: Inhibition of CDK9
Method in brief: (§2)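 Competition binding assay giving binding constant (Kd) from an 11-point quantitative affinity curve against each kinase in a selectivity panel; values reported in µM and as ratio over GSK3b.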

[12] = target: Serine/threonine-protein kinase PLK1 (Homo sapiens, UniProt P53350); assay: Inhibition of PLK1; method in brief: as §1
[13] = target: Mitogen-activated protein kinase 4 (Homo sapiens, UniProt P31152); assay: Inhibition of ERK4; method in brief: as §1
[14] = target: Serine/threonine-protein kinase PLK3 (Homo sapiens, UniProt Q9H4B4); assay: Inhibition of PLK3; method in brief: as §1
[15] = target: Dual specificity tyrosine-phosphorylation-regulated kinase 1B (Homo sapiens, UniProt Q9Y463); assay: Inhibition of DYRK1B; method in brief: as §2
[16] = target: Cyclin-dependent kinase 17 (Homo sapiens, UniProt Q00537); assay: Inhibition of PCTK2; method in brief: as §1
[17] = target: Dual specificity protein kinase CLK1 (Homo sapiens, UniProt P49759); assay: Inhibition of CLK1; method in brief: as §1
Rattus norvegicus [18] = assay: Antiosteoporosis activity in ovariectomized rat assessed as increase in bone mineral density in distal femur at 30 mg/kg, po QD for 3 weeks by bone densitometer relative to control; type: functional, organism-based; design: dose 30 mg/kg
[19] = target: Mitogen-activated protein kinase 3 (Homo sapiens, UniProt P27361); assay: Inhibition of ERK1; method in brief: as §1
[20] = target: Cyclin-dependent kinase 3 (Homo sapiens, UniProt Q00526); assay: Inhibition of CDK3; method in brief: as §2
[21] = target: Mitogen-activated protein kinase 15 (Homo sapiens, UniProt Q8TD08); assay: Inhibition of ERK8; method in brief: as §1
[22] = target: Cyclin-dependent kinase 19 (Homo sapiens, UniProt Q9BWU1); assay: Inhibition of CDK11; method in brief: as §1
Rattus norvegicus [23] = assay: Antiosteoporosis activity in ovariectomized rat assessed as increase in bone mineral density in proximal tibia at 30 mg/kg, po QD for 3 weeks by bone densitometer relative to control; type: functional, organism-based; design: dose 30 mg/kg
[24] = target: Mitogen-activated protein kinase 6 (Homo sapiens, UniProt Q16659); assay: Inhibition of ERK3; method in brief: as §1
[25] = target: Interferon-induced, double-stranded RNA-activated protein kinase (Homo sapiens, UniProt P19525); assay: Inhibition of PRKR; method in brief: as §2
[26] = target: Mitogen-activated protein kinase 7 (Homo sapiens, UniProt Q13164); assay: Inhibition of ERK5; method in brief: as §1
[27] = target: Cyclin-dependent kinase 8 (Homo sapiens, UniProt P49336); assay: Inhibition of CDK8; method in brief: as §1
[28] = target: Dual specificity protein kinase CLK4 (Homo sapiens, UniProt Q9HAZ1); assay: Inhibition of CLK4; method in brief: as §1
Aurora kinase B = Aurora kinase B (Homo sapiens, UniProt Q96GD4); assay: Inhibition of AURKB; method in brief: as §1
[29] = target: Glycogen synthase kinase-3 alpha (Homo sapiens, UniProt P49840); assay: Inhibition of GSK3alpha; method in brief: as §1
[30] = target: Dual specificity protein kinase CLK3 (Homo sapiens, UniProt P49761); assay: Inhibition of CLK3; method in brief: as §1
[31] = target: Cyclin-dependent kinase 2 (Homo sapiens, UniProt P24941); assay: Inhibition of CDK2; method in brief: as §1
[32] = target: Cyclin-dependent kinase 5 (Homo sapiens, UniProt Q00535); assay: Inhibition of CDK5; method in brief: as §1
[33] = target: Mitogen-activated protein kinase 1 (Homo sapiens, UniProt P28482); assay: Inhibition of ERK2; method in brief: as §1
[34] = target: Dual specificity protein kinase TTK (Homo sapiens, UniProt P33981); assay: Inhibition of TTK; method in brief: as §1
[35] = target: Dual specificity protein kinase CLK2 (Homo sapiens, UniProt P49760); assay: Inhibition of CLK2; method in brief: as §1
[36] = target: Serine/threonine-protein kinase 16 (Homo sapiens, UniProt O75716); assay: Inhibition of STK16; method in brief: as §1
Rattus norvegicus [37] = assay: Antiosteoporosis activity in ovariectomized rat assessed as increase in bone mineral density in whole femur at 30 mg/kg, po QD for 3 weeks by bone densitometer relative to control; type: functional, organism-based; design: dose 30 mg/kg
[38] = target: Serine/threonine-protein kinase PLK4 (Homo sapiens, UniProt O00444); assay: Inhibition of PLK4; method in brief: as §1
Aurora kinase C = Aurora kinase C (Homo sapiens, UniProt Q9UQB9); assay: Inhibition of AURKC; method in brief: as §1
Aurora kinase A = Aurora kinase A (Homo sapiens, UniProt O14965); assay: Inhibition of AURKA; method in brief: as §2
Aurora kinase A, sequence (O14965 whole entry): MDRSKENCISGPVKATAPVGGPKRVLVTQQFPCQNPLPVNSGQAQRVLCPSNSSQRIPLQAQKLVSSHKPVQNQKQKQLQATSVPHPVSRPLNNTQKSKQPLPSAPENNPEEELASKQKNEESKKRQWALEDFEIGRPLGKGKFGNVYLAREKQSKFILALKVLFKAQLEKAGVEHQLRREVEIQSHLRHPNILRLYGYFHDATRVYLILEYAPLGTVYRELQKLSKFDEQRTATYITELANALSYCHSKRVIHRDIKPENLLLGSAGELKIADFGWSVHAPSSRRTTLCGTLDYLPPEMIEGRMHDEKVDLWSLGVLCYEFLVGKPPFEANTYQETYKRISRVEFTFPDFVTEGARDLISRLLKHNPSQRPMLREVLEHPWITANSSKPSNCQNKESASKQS

Glycogen synthase kinase-3 beta, sequence (P49841 whole entry): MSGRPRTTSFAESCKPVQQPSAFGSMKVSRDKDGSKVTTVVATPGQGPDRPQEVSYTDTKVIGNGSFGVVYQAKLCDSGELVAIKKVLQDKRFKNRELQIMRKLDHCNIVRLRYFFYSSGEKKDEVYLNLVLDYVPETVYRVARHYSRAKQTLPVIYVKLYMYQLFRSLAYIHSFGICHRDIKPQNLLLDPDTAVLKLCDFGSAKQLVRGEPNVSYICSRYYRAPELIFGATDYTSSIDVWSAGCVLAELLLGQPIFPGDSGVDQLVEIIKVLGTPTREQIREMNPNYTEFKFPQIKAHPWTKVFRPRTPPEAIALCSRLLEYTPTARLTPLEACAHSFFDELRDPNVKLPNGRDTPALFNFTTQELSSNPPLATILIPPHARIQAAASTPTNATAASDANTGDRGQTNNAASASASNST
Dual specificity protein kinase CLK4, sequence (Q9HAZ1 whole entry): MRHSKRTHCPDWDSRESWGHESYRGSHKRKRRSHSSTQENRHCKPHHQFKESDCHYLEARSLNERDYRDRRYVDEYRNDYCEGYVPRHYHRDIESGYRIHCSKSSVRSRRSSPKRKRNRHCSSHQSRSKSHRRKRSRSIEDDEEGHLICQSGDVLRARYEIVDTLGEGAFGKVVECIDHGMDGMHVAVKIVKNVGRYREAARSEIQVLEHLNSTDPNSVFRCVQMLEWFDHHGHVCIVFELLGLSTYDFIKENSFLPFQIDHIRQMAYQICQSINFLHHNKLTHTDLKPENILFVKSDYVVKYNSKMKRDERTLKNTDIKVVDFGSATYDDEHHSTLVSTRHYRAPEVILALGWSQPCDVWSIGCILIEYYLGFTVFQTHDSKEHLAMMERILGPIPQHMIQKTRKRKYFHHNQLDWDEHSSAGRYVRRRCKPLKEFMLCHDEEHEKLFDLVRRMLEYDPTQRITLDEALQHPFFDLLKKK
Mitogen-activated protein kinase 15, sequence (Q8TD08 whole entry): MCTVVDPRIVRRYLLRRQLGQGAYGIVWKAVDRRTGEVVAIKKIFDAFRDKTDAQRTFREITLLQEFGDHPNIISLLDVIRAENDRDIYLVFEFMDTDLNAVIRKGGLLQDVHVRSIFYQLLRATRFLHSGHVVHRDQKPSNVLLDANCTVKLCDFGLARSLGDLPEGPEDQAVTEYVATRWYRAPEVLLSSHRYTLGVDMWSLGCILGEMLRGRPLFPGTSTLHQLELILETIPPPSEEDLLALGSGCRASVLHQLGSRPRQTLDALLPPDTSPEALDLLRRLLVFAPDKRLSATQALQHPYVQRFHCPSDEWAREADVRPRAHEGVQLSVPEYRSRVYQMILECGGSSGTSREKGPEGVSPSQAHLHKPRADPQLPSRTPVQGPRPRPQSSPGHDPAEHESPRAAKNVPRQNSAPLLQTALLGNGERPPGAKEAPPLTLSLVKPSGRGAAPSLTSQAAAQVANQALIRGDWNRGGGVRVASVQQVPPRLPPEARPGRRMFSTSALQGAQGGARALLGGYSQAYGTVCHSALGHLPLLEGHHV
Aurora kinase B, sequence (Q96GD4 whole entry): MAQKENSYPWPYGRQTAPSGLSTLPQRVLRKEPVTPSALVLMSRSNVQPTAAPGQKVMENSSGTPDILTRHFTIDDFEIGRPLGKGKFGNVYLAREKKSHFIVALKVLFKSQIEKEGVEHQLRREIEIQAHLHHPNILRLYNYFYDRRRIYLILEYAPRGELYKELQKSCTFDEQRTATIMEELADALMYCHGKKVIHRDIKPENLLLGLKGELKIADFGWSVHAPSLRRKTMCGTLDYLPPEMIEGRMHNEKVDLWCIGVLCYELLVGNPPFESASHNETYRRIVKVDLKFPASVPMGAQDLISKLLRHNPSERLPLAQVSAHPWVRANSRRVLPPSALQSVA
Mitogen-activated protein kinase 3, sequence (P27361 whole entry): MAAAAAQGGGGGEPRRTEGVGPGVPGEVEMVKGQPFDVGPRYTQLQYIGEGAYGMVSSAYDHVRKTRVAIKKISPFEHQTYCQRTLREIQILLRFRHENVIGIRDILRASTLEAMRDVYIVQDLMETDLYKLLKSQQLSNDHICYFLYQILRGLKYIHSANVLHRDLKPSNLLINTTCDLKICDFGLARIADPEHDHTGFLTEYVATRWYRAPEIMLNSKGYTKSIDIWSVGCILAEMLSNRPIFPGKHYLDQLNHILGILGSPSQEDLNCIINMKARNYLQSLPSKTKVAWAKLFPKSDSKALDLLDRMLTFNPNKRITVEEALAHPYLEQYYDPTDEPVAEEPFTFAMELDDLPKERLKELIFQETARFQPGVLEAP
Serine/threonine-protein kinase 16, sequence (O75716 whole entry): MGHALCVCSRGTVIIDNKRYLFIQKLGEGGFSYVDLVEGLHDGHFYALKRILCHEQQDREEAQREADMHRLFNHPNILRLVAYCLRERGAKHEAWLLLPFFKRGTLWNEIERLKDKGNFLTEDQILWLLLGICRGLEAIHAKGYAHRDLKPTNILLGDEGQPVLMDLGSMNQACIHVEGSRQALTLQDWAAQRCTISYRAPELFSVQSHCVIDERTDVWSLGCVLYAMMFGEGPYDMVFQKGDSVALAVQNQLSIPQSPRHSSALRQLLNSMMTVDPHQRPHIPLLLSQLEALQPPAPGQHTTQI
Cyclin-dependent kinase 8, sequence (P49336 whole entry): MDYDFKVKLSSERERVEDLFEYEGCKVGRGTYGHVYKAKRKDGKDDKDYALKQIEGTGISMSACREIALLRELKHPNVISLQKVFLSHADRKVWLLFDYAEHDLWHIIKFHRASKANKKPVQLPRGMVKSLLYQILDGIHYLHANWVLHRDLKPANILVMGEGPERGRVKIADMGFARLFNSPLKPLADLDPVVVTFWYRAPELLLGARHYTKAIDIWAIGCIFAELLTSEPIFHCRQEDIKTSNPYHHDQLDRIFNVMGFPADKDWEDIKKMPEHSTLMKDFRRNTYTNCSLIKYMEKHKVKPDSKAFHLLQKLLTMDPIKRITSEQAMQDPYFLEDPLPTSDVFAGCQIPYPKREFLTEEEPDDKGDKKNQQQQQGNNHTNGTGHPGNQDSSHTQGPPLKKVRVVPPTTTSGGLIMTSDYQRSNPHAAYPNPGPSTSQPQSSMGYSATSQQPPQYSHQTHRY
Aurora kinase C, sequence (Q9UQB9 whole entry): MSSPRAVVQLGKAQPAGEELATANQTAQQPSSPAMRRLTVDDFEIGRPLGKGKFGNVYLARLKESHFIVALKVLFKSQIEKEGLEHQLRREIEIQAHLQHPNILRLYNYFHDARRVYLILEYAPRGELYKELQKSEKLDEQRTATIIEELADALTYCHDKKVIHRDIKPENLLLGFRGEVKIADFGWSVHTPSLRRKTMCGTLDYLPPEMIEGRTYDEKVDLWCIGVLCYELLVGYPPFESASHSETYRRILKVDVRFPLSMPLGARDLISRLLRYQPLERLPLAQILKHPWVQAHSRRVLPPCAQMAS
Glycogen synthase kinase-3 alpha, sequence (P49840 whole entry): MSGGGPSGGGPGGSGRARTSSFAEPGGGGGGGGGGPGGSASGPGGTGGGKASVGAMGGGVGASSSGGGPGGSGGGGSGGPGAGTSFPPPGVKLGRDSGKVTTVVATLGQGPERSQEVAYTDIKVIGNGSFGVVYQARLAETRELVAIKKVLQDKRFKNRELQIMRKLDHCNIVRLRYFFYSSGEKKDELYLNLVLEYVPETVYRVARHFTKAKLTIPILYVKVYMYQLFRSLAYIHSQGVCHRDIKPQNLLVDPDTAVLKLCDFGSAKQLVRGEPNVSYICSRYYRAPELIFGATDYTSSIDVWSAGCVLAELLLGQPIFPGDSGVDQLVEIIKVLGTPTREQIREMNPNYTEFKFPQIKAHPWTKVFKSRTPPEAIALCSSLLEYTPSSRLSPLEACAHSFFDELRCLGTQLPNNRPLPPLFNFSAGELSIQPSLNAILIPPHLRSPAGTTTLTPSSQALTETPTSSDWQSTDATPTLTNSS

## Cn1cc(C2=C(c3c4n(c5ccccc35)CCN(C(N)=S)C4)C(=O)NC2=O)c2ccccc21
[1]
  IC50: 1050 nM
[2]
  IC50: 10 nM

## CN(C)c1nc2ccc1CCCN1C=C(C3=C(C(=O)NC3=O)c3cn(c4ccccc34)CCC2)N2C=CC=CC12 (stereo not drawn)
[2]
  IC50: 7 nM

## Cn1cc(C2=C(c3cccc(N)c3)C(=O)NC2=O)c2ccccc21
[1]
  IC50: 1900 nM
[2]
  IC50: 1.8 nM

## COc1ccc(C2=C(c3cn(C)c4ccccc34)C(=O)NC2=O)c(OC)c1
[1]
  IC50: 5500 nM
[2]
  IC50: 2.4 nM

## Cn1cc(C2=C(c3cccc(NCCCO)c3)C(=O)NC2=O)c2ccccc21
[1]
  IC50: 740 nM
[2]
  IC50: 1 nM

## Cn1cc(C2=C(Nc3ccccc3)C(=O)NC2=O)c2ccccc21
[2]
  IC50: 350 nM

## Cn1cc(C2=C(c3ccccc3Cl)C(=O)NC2=O)c2ccccc21
[1]
  IC50: 760 nM
[2]
  IC50: 3.6 nM

## COc1cccc(C2=C(c3c(C)n(C)c4ccccc34)C(=O)NC2=O)c1
[2]
  IC50: 220 nM

## COc1cccc(C2=C(c3cn(C)c4cc(C)ccc34)C(=O)NC2=O)c1
[1]
  IC50: 2900 nM
[2]
  IC50: 35 nM

## COc1cccc(C2=C(c3cn(C)c4cccc(OC)c34)C(=O)NC2=O)c1
[2]
  IC50: 1300 nM

## Cn1cc(C2=C(c3cccc(OCC(O)CO)c3)C(=O)NC2=O)c2cc(F)ccc21 (racemic)
[1]
  IC50: 2200 nM
[2]
  IC50: 1.8 nM
[3]
  solubility: 2.8 µg/mL (≈ 6.82 µM)

## Cn1cc(C2=C(c3cccnc3)C(=O)NC2=O)c2ccccc21
[1]
  IC50: > 30000 nM
[2]
  IC50: 42 nM

## Cn1cc(C2=C(c3ccc(-c4ccccc4)cc3)C(=O)NC2=O)c2ccccc21
[2]
  IC50: 730 nM

## Cn1cc(C2=C(Sc3ccccc3)C(=O)NC2=O)c2ccccc21
[2]
  IC50: 2000 nM

## Cn1cc(C2=C(c3cccc(NCC(O)CO)c3)C(=O)NC2=O)c2cc(Cl)ccc21 (racemic)
[1]
  IC50: 260 nM
[2]
  IC50: 0.4 nM
[3]
  solubility: 42 µg/mL (≈ 98.6 µM)
Rattus norvegicus [4]
  AUC: 100 ng·h/mL
Rattus norvegicus [5]
  Cmax: 110 ng/mL

## Cn1cc(C2=C(Oc3ccccc3)C(=O)NC2=O)c2ccccc21
[2]
  IC50: 2800 nM

## COc1ccc(C2=C(c3cn(C)c4ccccc34)C(=O)NC2=O)cc1OC
[1]
  IC50: 6600 nM
[2]
  IC50: 6.6 nM

## Cn1cc(C2=C(N3CCOCC3)C(=O)NC2=O)c2ccccc21
[2]
  IC50: 8200 nM

## Nc1nc(NCCNc2ncc(-c3ncc[nH]3)c(-c3ccc(Cl)cc3Cl)n2)ccc1[N+](=O)[O-]
[2]
  IC50: 0.56 nM

## COc1cccc(C2=C(c3cn(C)c4ccccc34)C(=O)NC2=O)c1
[1]
  IC50: 6000 nM
[2]
  IC50: 90 nM
[3]
  solubility: < 0.5 µg/mL
Mus musculus [6]
  Cmax: BLD
Mus musculus [7]
  AUC: BLD

## COc1cccc(C2=C(c3cn(C)c4cc(F)ccc34)C(=O)NC2=O)c1
[1]
  IC50: 4200 nM
[2]
  IC50: 31 nM

## Cn1cc(C2=C(c3cccc(NCC(O)CO)c3)C(=O)NC2=O)c2cc(F)ccc21 (racemic)
Rattus norvegicus [8]
  Activity: Active
[9]
  Kd: 41 nM
[10]
  Kd: 110 nM
[11]
  Kd: 410 nM
[12]
  Kd: 23000 nM
[13]
  Kd: 40000 nM
[14]
  Kd: 40000 nM
[1]
  IC50: 400 nM
[15]
  Kd: 87 nM
[16]
  Kd: 69 nM
[17]
  Kd: 16 nM
Rattus norvegicus [18]
  Activity: Active
[19]
  Kd: 40000 nM
[20]
  Kd: 80 nM
[21]
  Kd: 32 nM
[22]
  Kd: 40000 nM
[3]
  solubility: 104 µg/mL (≈ 254 µM)
Rattus norvegicus [23]
  Activity: Active
[24]
  Kd: 40000 nM
[25]
  Kd: 14000 nM
[26]
  Kd: 5600 nM
[27]
  Kd: 40000 nM
[28]
  Kd: 110 nM
Aurora kinase B
  Kd: 40000 nM
[29]
  Kd: 1.5 nM
[30]
  Kd: 310 nM
[31]
  Kd: 150 nM
[32]
  Kd: 6800 nM
[33]
  Kd: 40000 nM
[34]
  Kd: 6700 nM
[35]
  Kd: 10 nM
[36]
  Kd: 230 nM
Rattus norvegicus [37]
  Activity: Active
[38]
  Kd: 320 nM
Aurora kinase C
  Kd: 23000 nM
Aurora kinase A
  Kd: 40000 nM

## COc1cccc(C2=C(c3cn(C)c4ccc(Cl)cc34)C(=O)NC2=O)c1
[1]
  IC50: 1400 nM
[2]
  IC50: 6.4 nM

## Cn1cc(C2=C(N(C(=O)OC(C)(C)C)c3ccccc3)C(=O)NC2=O)c2ccccc21
[2]
  IC50: 3100 nM

## COc1ccc(OC)c(C2=C(c3cn(C)c4ccccc34)C(=O)NC2=O)c1
[1]
  IC50: 380 nM
[2]
  IC50: 22 nM

## Cn1cc(C2=C(c3cccs3)C(=O)NC2=O)c2ccccc21
[1]
  IC50: 8900 nM
[2]
  IC50: 22 nM
